SUMO1-SIM PPI = modulators of SUMO1 protein-protein interactions, primary screen, biochemical, uHTS. Small ubiquitin-related modifier 1 (Homo sapiens), P63165. SUMO1 binding to a labelled peptide, TR-FRET, 1 h. inhibition, % at 20 µM. 0.33% of 360,000 active. AID 602429, 2012; in the data active = inhibition above about 37%
Target sequence (P63165 whole entry, looked up): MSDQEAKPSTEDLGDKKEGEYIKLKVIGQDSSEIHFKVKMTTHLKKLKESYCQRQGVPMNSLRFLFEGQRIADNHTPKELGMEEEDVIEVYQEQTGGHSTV
STEP inh = STEP phosphatase inhibitors, primary screen, biochemical, fluorescence intensity, uHTS; Tyrosine-protein phosphatase non-receptor type 5 (Homo sapiens), P54829; recombinant STEP, OMFP fluorogenic substrate; inhibition, % at 20 µM; 0.25% of 360,000 active; AID 588621, 2011;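 active = inhibition at 20 µM, scaled per plate between control wells, above about 37%, limit read from the data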;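 also: 0% = DMSO with enzyme and substrate and 100% = substrate only without enzyme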
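Assay system: isolated STEP enzyme. Buffer or medium: pH 6.0 Bis-Tris with DTT and Tween 20. Also added: fluorogenic phosphatase substrate OMFP at 25 µM final. Dosing: 20 µM, 1% DMSO. Timing: 20 min reaction, room temperature, in the dark. Measured by: fluorescence intensity, excitation 480 nm, emission 540 nm. Evaluation: normalized % inhibition.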
Scp1 inh = Scp-1 phosphatase inhibitors, primary screen, biochemical, colorimetric, uHTS; Carboxy-terminal domain RNA polymerase II polypeptide A small phosphatase 1 (Homo …; Recombinant Scp1, phosphopeptide, malachite green phosphate absorbance; inhibition, % at 20 µM; 0.88% of 340,000 active; AID 493091, 2011;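 active = inhibition above about 50% at 20 µM, limit read from the data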;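 also: plate controls were DMSO wells with enzyme for no effect and wells lacking enzyme for full effect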
Target sequence (Q9GZU7 76-261 limits assumed): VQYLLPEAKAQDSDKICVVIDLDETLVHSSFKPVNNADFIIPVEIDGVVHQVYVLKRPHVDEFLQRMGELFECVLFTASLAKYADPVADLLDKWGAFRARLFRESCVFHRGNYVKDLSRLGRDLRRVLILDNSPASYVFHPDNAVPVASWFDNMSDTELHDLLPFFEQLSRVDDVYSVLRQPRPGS
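Material – SCP-1 phosphatase catalytic domain, residues 76-261 · Buffer or medium – Acidic Tris acetate buffer with magnesium and detergent · Also added – Phospho 17-mer peptide substrate · Compound – single 20 µM dose, 1% DMSO · Times – 45 min room-temperature reaction, 5 min colour, 30 min stabiliser · Technique – Phosphate-binding colour reagent, absorbance read at 630 nm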
LMPTP block = LMPTP phosphatase inhibitors, primary screen, biochemical, fluorescence intensity, uHTS | Low molecular weight phosphotyrosine protein phosphatase (Homo sapiens), P24666 | recombinant LMPTP-A, OMFP fluorogenic substrate | inhibition, % at 20 µM | 0.22% of 360,000 active;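 active = compounds that cut the enzyme signal by at least half of the control window in the single-dose screen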;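 also: plate controls were DMSO wells with enzyme plus substrate for no effect and substrate without enzyme for full effect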
Target sequence (P24666 whole entry, looked up): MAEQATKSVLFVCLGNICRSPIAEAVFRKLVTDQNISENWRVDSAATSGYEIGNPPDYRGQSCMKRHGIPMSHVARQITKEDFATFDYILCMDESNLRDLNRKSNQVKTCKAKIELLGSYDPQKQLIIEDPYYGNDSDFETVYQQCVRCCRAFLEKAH
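material = LMPTP-A | quantity = 0.625 nM enzyme | reagent = OMFP substrate, 400 µM final | buffer or medium = Bis-Tris pH 6.0, DTT, detergent | detection = endpoint fluorescence intensity from OMFP dephosphorylation | dosing = single 20 µM dose | read-out basis = % inhibition relative to no-enzyme and uninhibited control wells | control set = no-enzyme and uninhibited controls | timing = 50 min at room temperature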
DNMT1 block = human DNMT1 methyltransferase inhibitors, primary screen, biochemical, molecular beacon, fluorescence, HinP1I cleavage, uHTS; 0.83% of 360,000 active; DNA (cytosine-5)-methyltransferase 1 (Homo sapiens), P26358; inhibition (reported as % activation of signal), % at 10 µM; in the data active = inhibition above about 50%
SUMO HTRF inh = inhibitors of in vitro SUMOylation cascade, primary screen, biochemical, HTRF, uHTS; HTRF SUMOylation assay, SAE1/SAE2 + UBC9; SUMO-conjugating enzyme UBC9 (Homo sapiens), P63279; inhibition, % at 35 µM; 0.36% of 290,000 active; in the data active = inhibition above about 50%, passing the limit was not always enough
Target sequence (P63279 whole entry, looked up): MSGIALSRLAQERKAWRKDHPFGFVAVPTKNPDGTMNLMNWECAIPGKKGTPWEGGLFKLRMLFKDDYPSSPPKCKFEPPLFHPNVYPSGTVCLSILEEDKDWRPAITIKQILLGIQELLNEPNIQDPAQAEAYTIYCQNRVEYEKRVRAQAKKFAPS
DNMT1 confirm = DNMT1 methyltransferase inhibitor retest, confirmation, biochemical, molecular beacon, fluorescence, single concentration; shares compounds with DNMT1 block; DNMT1 molecular beacon HinP1I cleavage; inhibition, % at 10 µM; 8% of 2,300 active; AID 602385, 2012;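 active = average inhibition of at least 30% in the single-concentration confirmation test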
DNMT1 interf = beacon fluorescence artifact counter-screen. shares compounds with DNMT1 block. AID 602387. 1% of 2,300 active. DNMT1 molecular beacon spectral interference counterscreen, fluorescence 485/520. activation (fluorescence interference), % at 10 µM;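 active = activation of at least 30% at 10 µM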;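 also: DNMT1 catalytic domain with a HinP1I cleavage step and a FAM/dabcyl DNA beacon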
* marks the source's active call; other numbers are inactive results; / = no result given. Shown are actives, neighbours in structure and some others; about 1.9% of the full set was active somewhere.

SMILES	SUMO1-SIM PPI	STEP inh	Scp1 inh	LMPTP block	DNMT1 block	SUMO HTRF inh	DNMT1 confirm	DNMT1 interf
CC1Sc2ccc(C(=O)N(CCc3ccccc3)Cc3ccccc3)cc2NC1=O (stereo not drawn)	2.9	0.2	/	1.6	82.9*	/	1.3	7.2
O=C(CN(C(=O)c1csnn1)c1ccc2c(c1)OCCO2)NCc1ccccc1	5.7	-3.8	2.6	0.2	6.1	-2.4	/	/
COc1cccc2sc3cc(C#Cc4ccccn4)ccc3c(=O)c12	-13.0	2.1	21.5	6.0	10.0	/	/	/
Cc1nc2ccccc2c2oc(C(=O)N3CCN(C(=O)c4ccco4)CC3)cc12	0.2	1.6	7.1	0.5	2.3	1.4	/	/
CC(=O)N=C1SC2CS(=O)(=O)CC2N1c1ccc(-c2nc3ccc(C)cc3s2)cc1 (stereo not drawn)	/	/	/	/	/	21.3	/	/
CCc1ccc(NC(=S)NC(=O)CC(C)C)cc1	4.8	-0.9	-15.2	0.7	7.3	15.6	/	/
Clc1nc2ccccc2cc1/C=N/Nc1nc2ccccc2[nH]1	-9.5	5.8	-10.4	5.1	55.4*	-40.9	2.3	-7.3
NC(=O)CC(NC(=O)Cc1cccc2ccccc12)c1ccc(NCCOc2ccccc2)c([N+](=O)[O-])c1 (stereo not drawn)	-17.1	1.7	8.1	1.2	51.1*	48.6	0.9	-2.3
COc1cc(NC(=O)c2ccc(Cl)cc2Cl)ccc1-c1cc2ccccc2oc1=O	2.5	-1.1	-4.4	3.9	66.2*	24.2	-1.1	-2.4
Cc1ccc(C2C(C#N)=C(N)N(N(C)C)C3=C2C(=O)CCC3)cc1 (stereo not drawn)	1.5	-1.5	-16.6	0.0	78.9*	-4.4	1.7	2.0
COc1ccc(Nc2ccc(OC)cc2)cc1	20.0	9.5	-9.8	8.7	56.3*	55.9*	3.1	1.0
O=C(CSc1nnnn1-c1ccccc1)NC(=O)NCc1ccco1	26.6	-2.2	42.2	30.1	68.2*	7.4	-0.4	-0.7
CC(C)CC(C(=O)O)N1C(=O)C2C3C=CC(C2C1=O)C1C(=O)N(C(CC(C)C)C(=O)O)C(=O)C31 (stereo not drawn)	0.6	2.7	14.9	-2.0	9.8	3.7	/	/
COc1ccc(C(=S)N2CCCCCC2)cc1	2.1	6.0	-12.1	1.2	-12.9	-4.3	/	/
Cc1ccc(CNC(=O)c2nnn(CC(=O)Nc3cc(C)cc(C)c3)c2N)cc1	3.4	-1.6	-1.4	14.1	56.2*	30.2	-2.1	-0.1
Cc1cc2oc(=O)cc(Cn3nnc(-c4ccc(Cl)cc4)n3)c2cc1C(C)C	/	/	/	/	/	-8.0	/	/
O=C(c1cccc(Cl)c1)N1CCN(Cc2ccc3c(c2)OCO3)CC1	5.3	0.1	-4.7	0.0	90.2*	-5.7	1.6	2.1
CCc1ccc([C@H]2C(C(=O)O)=C[C@@H](CC)N2S(=O)(=O)c2ccc(C)cc2)cc1	1.8	1.7	8.2	-2.0	73.9*	/	3.6	1.2
O=C(Nc1ccccc1C(=O)NCc1cccnc1)c1ccc(Cl)cc1Cl	1.7	-1.5	-2.0	-1.6	1.4	3.8	/	/
CCn1c(CN2CCN(c3ccc(OC)cc3)CC2)nc2cc(S(=O)(=O)N(C)C)ccc21	6.9	0.8	-7.1	1.6	-0.8	-1.1	/	/
COc1ccc(N=Cc2oc3ccc4ccccc4c3c2O)cc1	-14.7	20.4	39.9	11.1	60.0*	29.6	3.5	1.7
O=C(NC1CCCCC1)C(c1ccc(F)cc1)N(CCc1ccccc1)C(=O)CN1C(=O)c2ccccc2S1(=O)=O (stereo not drawn)	-1.7	-1.4	-5.7	0.7	58.7*	19.0	5.2	1.9
Cc1oc(-c2cccc(Cl)c2)nc1CS(=O)(=O)CC(=O)NCc1ccco1	2.6	-1.6	-5.7	0.5	-4.0	3.9	/	/
O=C(/C=C/[C@H]1O[C@@H](n2ccc(=O)[nH]c2=O)[C@H](O)[C@@H]1O)NCCCc1ccccc1	1.6	-4.3	/	-3.0	79.5*	/	1.1	3.2
Cc1cccc(OCC(=O)Nc2cccc(-c3nnc(-c4ccccc4)o3)c2)c1C	1.9	-0.8	2.1	-0.2	57.1*	17.0	-2.1	-3.4
SMILES	SUMO1-SIM PPI	STEP inh	Scp1 inh	LMPTP block	DNMT1 block	SUMO HTRF inh	DNMT1 confirm	DNMT1 interf
O=C(Nc1cccc(S(=O)(=O)N2CCCC2)c1)c1ccc2c(c1)OCO2	-0.4	-0.6	-5.2	-0.8	94.9*	-17.5	9.8	9.3
O=C(Nc1ccccn1)Nc1ccccc1Cl	0.9	-1.6	-4.7	0.3	2.5	-6.3	/	/
Nc1cc2c3ccccc3ccc2c2ccccc12	21.8	2.7	5.3	16.1	90.7*	/	3.7	9.1
COc1ccc(NC(=O)C2c3ccccc3OCC(=O)N2Cc2cccnc2)cc1 (stereo not drawn)	1.8	/	/	-0.9	/	/	/	/
NC(=O)CC(NC(=O)Cc1ccc(Br)cc1)c1ccc(NCc2ccc(F)c(F)c2)c([N+](=O)[O-])c1 (stereo not drawn)	-14.4	0.4	-7.7	2.8	28.3	47.6	/	/
C=CCSc1ncc(C(=O)OCC)c(N)n1	1.6	-2.7	-0.9	3.1	1.0	11.6	/	/
CC(=O)OC[C@]1(OC(C)=O)C[C@@]23CC[C@H]4[C@@](C)(CCC[C@@]4(C)C(=O)O)[C@@H]2CC[C@@H]1C3	9.9	-1.0	-6.2	20.4	7.3	0.7	/	/

Screening results deposited in PubChem by Sanford-Burnham Center for Chemical Genomics.
